Common to all, as to format: cell-based, human
In one test the test system is neutrophils. The test can be described thus: PMA-induced NET formation in neutrophils. To be noted: 100 μM, neutrophils stimulated with 25 nM PMA 3 h.
The next test relates to pDCs. The test can be described thus: pDC stimulation with NETs.
In a further test the test system is NETs. The test is described as follows: Detection of LL-37 in NETs by immunofluorescence microscopy. The settings on record: 100 μM, PMA-induced NETs, antibody specific for native LL-37. In a few lines:
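Human neutrophils, hypotonically lysed to remove RBCs, seeded at 1 × 10^5 cells on 1% BSA-treated coverslips, 30 min at 37 °C, 5% CO2. Where indicated, 100 μM PAD inhibitor. NETs induced with 25 nM PMA, 3 h. Fixed in 3.7% paraformaldehyde; mouse anti-LL-37 (1:50, 1 h RT), Alexa-Fluor-647 anti-mouse (1:1000, 45 min), Hoechst 1 μg/mL; imaged at 20×.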

The source of these data is PMC5860981 (Journal of immunology (Baltimore, Md. : 1950), 2018).

Turning to `NC(=O)[C@H](CCCN=C(N)CCl)NC(=O)c1ccccc1` [Cl-A, Cl-amidine], in the test with neutrophils, the “NET formation and levels of citrullination” value is “reduced both the levels of citrullination (Figure S3) and NET formation”. Besides, in the test with pDCs (100 μM inhibitor, ELISA), the “IL-6 in conditioned medium from pDCs treated with NETs generated in the presence of inhibitor” value is recorded as “substantial amount of IL-6”. Besides, the “MxA expression in pDCs exposed to NETs pre-treated with inhibitor” value in the test on pDCs (NETs from neutrophils given 100 μM inhibitor before PMA, real-time PCR) was “upregulated markedly”. Also, in the test on NETs, the “LL-37 fluorescence spots relative to amount of NETs, versus no inhibitor” value stood at 3 times.
